Data from the M2OR odorant receptor database.

Columns and labels:
Conditions in all cases: stereoisomer not certain
[1] = target: T1, OR2G2 (Homo sapiens) (UniProt Q8NGZ5)
T1 sequence (whole entry): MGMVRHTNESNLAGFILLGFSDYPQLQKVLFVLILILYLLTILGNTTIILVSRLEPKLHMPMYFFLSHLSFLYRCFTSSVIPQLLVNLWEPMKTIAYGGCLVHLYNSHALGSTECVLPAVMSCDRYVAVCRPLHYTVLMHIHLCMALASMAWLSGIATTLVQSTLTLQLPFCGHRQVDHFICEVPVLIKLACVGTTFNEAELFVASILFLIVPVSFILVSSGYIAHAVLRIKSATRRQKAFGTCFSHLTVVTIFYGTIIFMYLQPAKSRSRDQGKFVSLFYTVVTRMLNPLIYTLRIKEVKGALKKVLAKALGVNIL
Summary of the method: (§1)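 Values were gathered from published papers (main text and supplementary material), with extra details requested from the original authors when needed, and checked for typos and inconsistencies. Each receptor–molecule pair is called responsive (active) if the original authors judged the measured signal statistically different from baseline, and non-responsive (inactive) otherwise. Assay methods varied by source, often transient mammalian cell-line luciferase assays. Recorded details include cell line, G-protein, co-transfected protein and tags.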

[2] = target: OR2D3 (Homo sapiens) (UniProt Q8NGH3)
Sequence of OR2D3 (Homo sapiens) (Q8NGH3 whole entry): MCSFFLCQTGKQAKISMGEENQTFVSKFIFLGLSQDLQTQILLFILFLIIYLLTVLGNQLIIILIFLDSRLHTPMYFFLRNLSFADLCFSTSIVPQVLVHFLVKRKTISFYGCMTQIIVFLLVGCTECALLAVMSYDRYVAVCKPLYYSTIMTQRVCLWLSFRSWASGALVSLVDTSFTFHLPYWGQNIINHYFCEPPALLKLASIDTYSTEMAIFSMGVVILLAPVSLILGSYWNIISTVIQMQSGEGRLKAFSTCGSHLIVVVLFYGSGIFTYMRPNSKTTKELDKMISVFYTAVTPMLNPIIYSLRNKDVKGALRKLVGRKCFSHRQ
Summary of the method: as §1

[3] = target: OR2F1 (Homo sapiens) (UniProt Q13607)
Sequence of OR2F1 (Homo sapiens) (Q13607 whole entry): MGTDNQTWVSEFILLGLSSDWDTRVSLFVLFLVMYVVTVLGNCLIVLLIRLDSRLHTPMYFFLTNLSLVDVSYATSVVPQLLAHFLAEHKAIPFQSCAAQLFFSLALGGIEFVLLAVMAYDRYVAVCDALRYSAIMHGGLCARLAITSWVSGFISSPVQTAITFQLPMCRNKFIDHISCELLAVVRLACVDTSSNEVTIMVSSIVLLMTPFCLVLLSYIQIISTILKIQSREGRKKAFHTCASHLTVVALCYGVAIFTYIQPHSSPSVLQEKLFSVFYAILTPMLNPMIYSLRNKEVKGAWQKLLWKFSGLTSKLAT
Summary of the method: as §1

[4] = target: OR2F2 (Homo sapiens) (UniProt O95006)
Sequence of OR2F2 (Homo sapiens) (O95006 whole entry): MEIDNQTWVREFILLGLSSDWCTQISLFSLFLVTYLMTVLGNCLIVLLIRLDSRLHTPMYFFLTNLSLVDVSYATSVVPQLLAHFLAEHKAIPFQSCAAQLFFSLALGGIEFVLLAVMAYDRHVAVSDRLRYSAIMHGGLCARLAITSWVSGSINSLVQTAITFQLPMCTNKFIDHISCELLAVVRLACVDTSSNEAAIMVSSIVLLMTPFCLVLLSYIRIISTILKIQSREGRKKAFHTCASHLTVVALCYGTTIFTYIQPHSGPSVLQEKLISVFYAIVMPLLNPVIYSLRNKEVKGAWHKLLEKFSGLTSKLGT
Summary of the method: as §1

[5] = target: OR2G3 (Homo sapiens) (UniProt Q8NGZ4)
Sequence of OR2G3 (Homo sapiens) (Q8NGZ4 whole entry): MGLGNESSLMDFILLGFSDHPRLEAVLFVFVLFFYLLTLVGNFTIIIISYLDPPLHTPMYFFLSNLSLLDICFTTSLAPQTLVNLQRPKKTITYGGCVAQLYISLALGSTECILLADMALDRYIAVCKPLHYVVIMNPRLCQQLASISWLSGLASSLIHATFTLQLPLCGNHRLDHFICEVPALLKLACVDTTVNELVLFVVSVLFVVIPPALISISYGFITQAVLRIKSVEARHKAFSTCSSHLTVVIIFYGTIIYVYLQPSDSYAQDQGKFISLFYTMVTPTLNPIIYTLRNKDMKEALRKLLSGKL
Summary of the method: as §1

[6] = target: OR2G6 (Homo sapiens) (UniProt Q5TZ20)
Sequence of OR2G6 (Homo sapiens) (Q5TZ20 whole entry): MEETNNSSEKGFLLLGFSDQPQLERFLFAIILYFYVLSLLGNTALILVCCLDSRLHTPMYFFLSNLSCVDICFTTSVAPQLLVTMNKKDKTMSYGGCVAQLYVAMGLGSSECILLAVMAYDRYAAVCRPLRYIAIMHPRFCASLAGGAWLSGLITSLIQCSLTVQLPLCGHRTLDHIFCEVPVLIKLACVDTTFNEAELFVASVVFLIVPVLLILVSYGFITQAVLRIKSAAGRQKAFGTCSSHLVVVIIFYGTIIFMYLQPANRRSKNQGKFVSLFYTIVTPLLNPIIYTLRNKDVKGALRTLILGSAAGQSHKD
Summary of the method: as §1

[7] = target: OR2H1 (Homo sapiens) (UniProt Q9GZK4)
Sequence of OR2H1 (Homo sapiens) (Q9GZK4 whole entry): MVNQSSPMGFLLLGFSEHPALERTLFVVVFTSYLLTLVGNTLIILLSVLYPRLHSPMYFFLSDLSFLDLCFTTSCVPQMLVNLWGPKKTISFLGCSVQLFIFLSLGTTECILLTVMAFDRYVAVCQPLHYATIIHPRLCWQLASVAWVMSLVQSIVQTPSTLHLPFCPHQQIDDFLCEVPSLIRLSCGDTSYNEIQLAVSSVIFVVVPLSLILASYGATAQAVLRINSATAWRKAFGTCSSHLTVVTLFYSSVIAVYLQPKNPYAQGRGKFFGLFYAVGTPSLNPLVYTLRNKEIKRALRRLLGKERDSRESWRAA
Summary of the method: as §1

[8] = target: T2, OR2H2 (Homo sapiens) (UniProt O95918)
T2 sequence (whole entry): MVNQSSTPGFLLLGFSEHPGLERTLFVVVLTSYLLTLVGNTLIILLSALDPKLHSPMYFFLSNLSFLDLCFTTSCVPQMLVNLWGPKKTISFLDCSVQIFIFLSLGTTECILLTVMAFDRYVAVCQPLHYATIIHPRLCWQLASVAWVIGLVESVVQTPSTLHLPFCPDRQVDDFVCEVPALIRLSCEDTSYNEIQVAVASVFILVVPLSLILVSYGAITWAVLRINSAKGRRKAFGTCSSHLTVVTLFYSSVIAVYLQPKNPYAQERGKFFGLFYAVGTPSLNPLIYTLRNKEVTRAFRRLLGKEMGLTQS
Summary of the method: as §1

[9] = target: OR2J1 (Homo sapiens) (UniProt Q9GZK6)
Sequence of OR2J1 (Homo sapiens) (Q9GZK6 whole entry): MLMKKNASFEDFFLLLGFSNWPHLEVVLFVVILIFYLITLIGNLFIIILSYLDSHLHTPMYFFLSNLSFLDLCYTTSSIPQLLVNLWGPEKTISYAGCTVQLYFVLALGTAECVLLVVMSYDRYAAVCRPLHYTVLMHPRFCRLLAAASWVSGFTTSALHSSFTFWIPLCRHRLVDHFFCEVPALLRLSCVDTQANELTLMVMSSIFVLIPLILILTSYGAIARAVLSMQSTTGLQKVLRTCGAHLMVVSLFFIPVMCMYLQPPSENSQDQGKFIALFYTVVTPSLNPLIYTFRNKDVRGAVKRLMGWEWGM
Summary of the method: as §1

[10] = target: T3, OR2J2 (Homo sapiens) (UniProt O76002)
T3 sequence (whole entry): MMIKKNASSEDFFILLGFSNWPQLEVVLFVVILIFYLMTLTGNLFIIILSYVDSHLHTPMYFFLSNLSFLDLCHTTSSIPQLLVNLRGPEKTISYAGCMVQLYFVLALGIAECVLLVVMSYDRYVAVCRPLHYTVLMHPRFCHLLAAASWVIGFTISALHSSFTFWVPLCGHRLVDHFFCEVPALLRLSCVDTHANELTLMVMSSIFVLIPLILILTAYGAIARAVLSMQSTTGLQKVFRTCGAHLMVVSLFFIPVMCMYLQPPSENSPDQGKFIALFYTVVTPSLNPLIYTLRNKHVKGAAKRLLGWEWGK
Summary of the method: as §1

[11] = target: T4, OR2J3 (Homo sapiens) (UniProt O76001)
T4 sequence (whole entry): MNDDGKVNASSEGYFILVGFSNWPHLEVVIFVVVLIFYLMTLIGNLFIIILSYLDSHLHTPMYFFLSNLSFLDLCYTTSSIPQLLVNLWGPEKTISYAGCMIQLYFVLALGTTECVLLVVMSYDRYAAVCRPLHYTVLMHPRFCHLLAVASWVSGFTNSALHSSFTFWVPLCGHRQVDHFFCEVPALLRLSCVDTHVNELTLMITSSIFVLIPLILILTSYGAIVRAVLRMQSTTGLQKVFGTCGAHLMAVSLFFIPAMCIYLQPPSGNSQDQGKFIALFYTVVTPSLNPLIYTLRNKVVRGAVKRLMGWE
Summary of the method: as §1

[12] = system: OR2J2
Summary of the method: as §1
Target sequence in this assay (as listed by the source): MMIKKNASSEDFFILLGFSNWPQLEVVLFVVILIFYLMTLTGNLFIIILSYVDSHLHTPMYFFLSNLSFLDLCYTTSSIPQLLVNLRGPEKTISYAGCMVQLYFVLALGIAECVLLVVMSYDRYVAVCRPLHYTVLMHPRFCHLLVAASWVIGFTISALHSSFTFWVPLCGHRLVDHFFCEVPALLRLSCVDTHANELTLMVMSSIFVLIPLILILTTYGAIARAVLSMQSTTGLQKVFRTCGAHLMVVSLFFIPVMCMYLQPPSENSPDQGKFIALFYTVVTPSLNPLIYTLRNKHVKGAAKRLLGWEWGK

[13] = system: OR2J2; remark: listed apart in the source
Summary of the method: as §1
Target sequence in this assay (as listed by the source): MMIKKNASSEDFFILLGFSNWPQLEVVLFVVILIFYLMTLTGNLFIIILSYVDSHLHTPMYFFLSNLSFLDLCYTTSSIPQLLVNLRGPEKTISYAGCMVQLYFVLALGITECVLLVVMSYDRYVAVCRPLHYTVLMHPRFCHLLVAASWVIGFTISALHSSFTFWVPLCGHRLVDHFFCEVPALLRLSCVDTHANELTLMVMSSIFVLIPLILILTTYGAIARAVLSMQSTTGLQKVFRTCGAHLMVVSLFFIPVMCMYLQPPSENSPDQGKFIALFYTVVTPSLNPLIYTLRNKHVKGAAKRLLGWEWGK

[14] = system: OR2J3
Sequence of OR2J3 (as listed by the source): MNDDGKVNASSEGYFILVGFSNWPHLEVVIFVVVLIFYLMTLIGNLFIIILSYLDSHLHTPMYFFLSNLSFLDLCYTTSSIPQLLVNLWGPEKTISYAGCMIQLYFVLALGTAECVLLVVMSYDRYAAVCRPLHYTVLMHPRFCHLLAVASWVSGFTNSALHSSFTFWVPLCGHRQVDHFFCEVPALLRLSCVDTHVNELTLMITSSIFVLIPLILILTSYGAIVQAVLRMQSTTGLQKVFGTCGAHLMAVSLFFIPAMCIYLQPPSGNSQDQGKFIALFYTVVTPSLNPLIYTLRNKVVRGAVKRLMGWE
Summary of the method: as §1

[15] = system: OR2D2 S148P I163T M202T
Summary of the method: as §1

[16] = system: OR2D3 R155W
Sequence of OR2D3 R155W (as listed by the source, stated change not applied): as the sequence (Q8NGH3 whole entry) above, with R155W counted along it
Summary of the method: as §1

[17] = system: OR2G2 L167P R236G
Summary of the method: as §1

[18] = system: OR2G3 I289V
Sequence of OR2G3 I289V (as listed by the source, stated change not applied): as the sequence (Q8NGZ4 whole entry) above, with I289V counted along it
Summary of the method: as §1

[19] = system: OR2H2
Sequence of OR2H2 (as listed by the source): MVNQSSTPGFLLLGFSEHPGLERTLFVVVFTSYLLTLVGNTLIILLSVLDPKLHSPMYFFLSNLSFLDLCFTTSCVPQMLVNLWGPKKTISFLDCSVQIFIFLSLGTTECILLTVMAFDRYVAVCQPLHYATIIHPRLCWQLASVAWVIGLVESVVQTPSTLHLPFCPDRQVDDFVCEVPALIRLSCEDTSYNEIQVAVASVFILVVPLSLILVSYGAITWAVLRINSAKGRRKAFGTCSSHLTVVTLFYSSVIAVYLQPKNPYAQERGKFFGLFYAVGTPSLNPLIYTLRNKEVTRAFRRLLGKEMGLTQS
Summary of the method: as §1

[20] = system: OR2J1 L14I V182A
Summary of the method: as §1

Measured: odorant receptor agonist call

O=Cc1ccccc1
inactive: [1]

Cc1c([N+](=O)[O-])c(C)c([N+](=O)[O-])c(C(C)(C)C)c1[N+](=O)[O-]
inactive: [2] | [3] | [4] | [1] | [5] | [6] | [7] | [8] | [9] | [10]
active: [11]

C=CCc1ccccc1
inactive: [10]

CCC1CCC(=O)O1 (centres undefined)
inactive: [10]

CCCCOC(=O)c1ccccc1N
active: [12] | [13]

O=CC=Cc1ccccc1
active: [11] | [14]
inactive: [8]

O=c1cc(O)c2ccccc2o1
inactive: [10]

C=CCOC(=O)Cc1ccccc1
not listed: [12] | [14]
inactive: all other assays above

C=CCc1ccc(OC)cc1
inactive: [1]
